Source: ChEMBL document CHEMBL1132144, “Synthesis of 9-O-substituted derivatives of 9-hydroxy-5, 6-dimethyl-6H-pyrido[4,3-b]carbazole-1-carboxylic acid (2-(dimethylamino)ethyl)amide and their 10- and 11-methyl analogues with improved antitumor activity” (J Med Chem, 1999)

Key:
[1] = system: B16; experiment: Inhibition of murine B16 melanoma cell proliferation measured by the MTT assay; format: functional, cell-based; conditions: Mus musculus
Outline: (§1)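 Murine L1210 leukemia and B16 melanoma cells were grown in RPMI 1640 with 10% fetal calf serum, 2 mM L-glutamine, penicillin/streptomycin and 10 mM HEPES (pH 7.4). Cells were exposed to nine serial drug dilutions in triplicate for about four doubling times (L1210 48 h, B16 96 h), then read by microculture tetrazolium (MTT) assay. IC50 is the concentration halving optical density versus untreated controls, averaged over ≥2 independent experiments.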

[2] = system: Mus musculus; experiment: Percent median survival time of mice injected with P388 leukemia, at a subcutaneous compound dose of 20 mg/kg; format: functional
[3] = system: L1210; experiment: Inhibition of murine L1210 leukemia cell proliferation measured by the MTT assay; format: functional, cell-based; conditions: Mus musculus; outline: as §1
[4] = system: Mus musculus; experiment: Long-term survivors among 7 mice infected with P388 leukemia, scored on day 60 at 20 mg/kg dose on day 1; format: functional
Outline: (§2)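 B6D2F1 mice in groups of 6–7 received 10^6 P388 cells ip on day 0. Dihydrochloride salts dissolved in water were injected iv on day 1 or on days 1, 5 and 9, at three doses and then five. Read-outs were % T/C (median survival treated/control × 100) and long-term survivors on day 60, both at the optimal dose (no toxic death, weight loss <20%).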

[5] = system: Mus musculus; experiment: Long-term survivors among 7 mice infected with B16 melanoma, scored on day 90 at 20 mg/kg dose on day 1; format: functional
[6] = system: Mus musculus; experiment: Percent median survival time of mice injected with P388 leukemia, at a subcutaneous compound dose of 10 mg/kg; format: functional
[7] = system: Mus musculus; experiment: Percent median survival time of mice injected with B16 melanoma, at a intraperitoneal compound dose of 40 mg/kg
[8] = system: Mus musculus; experiment: Percent median survival time of mice injected with B16 melanoma, at a intraperitoneal compound dose of 20 mg/kg
[9] = system: Mus musculus; experiment: Long-term survivors among 6 mice infected with P388 leukemia, scored on day 60 at 160 mg/kg dose; format: functional
Outline: (§3)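 B6D2F1 mice in groups of 6–7 were inoculated ip on day 0 with 10^6 P388 cells. Dihydrochloride salts were dissolved in water and given iv on day 1 or on days 1, 5 and 9. Doses ranged from a low nontoxic dose to a toxic one. Long-term survivors were counted at day 60.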

[10] = system: Mus musculus; experiment: Long-term survivors among 6 mice infected with P388 leukemia, scored on day 60 at 80 mg/kg dose; format: functional; outline: as §3
[11] = system: Mus musculus; experiment: Percent median survival time of mice intraperitoneally injected with P388 leukemia was determined from tested at 160 mg/kg at day1 dose to that of control; format: functional
Outline: (§4)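 P388 leukemia in B6D2F1 mice (groups of 6–7), 10^6 cells inoculated ip on day 0. Dihydrochloride salts were dissolved in water and given iv on day 1 or on days 1, 5, 9. Three doses were tested, then five if active. %T/C = median survival treated/control × 100, reported at the optimal dose (no toxic death, weight loss <20%), from one or two representative experiments.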

[12] = system: Mus musculus; experiment: Percent median survival time of mice intraperitoneally injected with P388 leukemia was determined from tested at 80 mg/kg at day1,5,9 dose to that of control; format: functional; conditions: route intraperitoneal; outline: as §4
[13] = system: Mus musculus; experiment: Percent median survival time of mice injected with P388 leukemia, at a subcutaneous compound dose of 10 mg/kg on day 1, 5, 9; format: functional
[14] = system: Mus musculus; experiment: Percent median survival time of mice injected with P388 leukemia, at a subcutaneous compound dose of 10 mg/kg on day 1; format: functional
[15] = system: Mus musculus; experiment: Long-term survivors among 7 mice infected with B16 melanoma, scored on day 90 at 10 mg/kg dose on day 1; format: functional
[16] = system: Mus musculus; experiment: Percent median survival time of mice injected with B16 melanoma, at a intraperitoneal compound dose of 10 mg/kg
[17] = system: Mus musculus; experiment: Long-term survivors among 7 mice infected with P388 leukemia, scored on day 60 at 10 mg/kg dose on day 1; format: functional; outline: as §2
[18] = species on record: Mus musculus; experiment: Long-term survivors among 14 mice infected with B16 melanoma, scored on day 90 at optimal dose on days 1-9
[19] = system: Mus musculus; experiment: Percent median survival time of mice injected with P388 leukemia, at a intravenous compound dose of 40 mg/kg
[20] = system: Mus musculus; experiment: Long-term survivors among 14 mice infected with P388 leukemia, scored on day 60 at 40 mg/kg dose on day 1; format: functional; outline: as §3
[21] = system: Mus musculus; experiment: Percent median survival time of mice injected with P388 leukemia, at a intravenous compound dose of 320 mg/kg
[22] = species on record: Mus musculus; experiment: Long-term survivors among 14 mice infected with B16 melanoma, scored on day 90 at optimal dose on days 1-9; remark: listed apart in the source
[23] = system: Mus musculus; experiment: Percent median survival time of mice injected with P388 leukemia, at a intravenous compound dose of 80 mg/kg
[24] = system: Mus musculus; experiment: Long-term survivors among 14 mice infected with P388 leukemia, scored on day 60 at 320 mg/kg dose on day 1; format: functional; outline: as §3
[25] = system: Mus musculus; experiment: Long-term survivors among 7 mice infected with P388 leukemia, scored on day 90 at 10 mg/kg dose; format: functional
[26] = system: Mus musculus; experiment: Percent median survival time of mice intraperitoneally injected with P388 leukemia was determined from tested at 40 mg/kg at day1 dose to that of control; format: functional; conditions: route intraperitoneal; outline: as §4
[27] = system: Mus musculus; experiment: Long-term survivors among 6 mice infected with P388 leukemia, scored on day 60 at 40 mg/kg dose on day 1, 5, 9; format: functional; outline: as §3
[28] = system: Mus musculus; experiment: Long-term survivors among 6 mice infected with P388 leukemia, scored on day 60 at 40 mg/kg dose on day 1; format: functional; outline: as §3
[29] = system: Mus musculus; experiment: Percent median survival time of mice intraperitoneally injected with P388 leukemia was determined from tested at 40 mg/kg at day1,5,9 dose to that of control; format: functional; conditions: route intraperitoneal; outline: as §4
[30] = system: Mus musculus; experiment: Percent median survival time of mice injected with B16 melanoma, at a intraperitoneal compound dose of 5 mg/kg
[31] = system: Mus musculus; experiment: Long-term survivors among 6 mice infected with P388 leukemia, scored on day 60 at 60 mg/kg dose on day 1; format: functional; outline: as §3
[32] = system: Mus musculus; experiment: Long-term survivors among 6 mice infected with B16 melanoma, scored on day 90 at 10 mg/kg dose
[33] = system: Mus musculus; experiment: Percent median survival time of mice injected with P388 leukemia, at a intravenous compound dose of 60 mg/kg
[34] = system: Mus musculus; experiment: Percent median survival time of mice intraperitoneally injected with P388 leukemia was determined from tested at 20 mg/kg at day1,5,9 dose to that of control; format: functional; conditions: route intravenous; outline: as §4
[35] = system: Mus musculus; experiment: Long-term survivors among 6 mice infected with P388 leukemia, scored on day 60 at 20 mg/kg dose; format: functional; outline: as §3
[36] = system: Mus musculus; experiment: Long-term survivors among 6 mice infected with P388 leukemia, scored on day 60 at 40 mg/kg dose; format: functional; outline: as §3

| SMILES | IC50 [1] [nM] | IC50 [3] [nM] | T/C [13] [%] | T/C [14] [%] | LTS [15] | T/C [16] [%] | LTS [17] | other results |
| --- | --- | --- | --- | --- | --- | --- | --- | --- |
| Cc1c2ccnc(C(=O)NCCN(C)C)c2cc2c3cc(OC(=O)NCCCC(=O)OCc4ccccc4)ccc3n(C)c12 | 29.4 | 304 | – | – | – | – | – | T/C [2]: 103%; LTS [4]: 0; LTS [5]: 0; T/C [6]: 93%; T/C [7]: 96% |
| Cc1c2ccnc(C(=O)NCCN(C)C)c2cc2c3cc(OC(=O)N4CCOCC4)ccc3n(C)c12 | 1770 | 646 | – | – | – | – | – | T/C [8]: 139%; LTS [9]: 0; LTS [10]: 0; T/C [11]: 149%; T/C [12]: 196% |
| CCCCCCCCC(=O)Oc1ccc2c(c1)c1cc3c(C(=O)NCCN(C)C)nccc3c(C)c1n2C | 20.8 | 31.1 | 147 | 131 | 0 | 160 | 0 | – |
| CCCCCCCCCCCCCC(=O)Oc1ccc2c(c1)c1cc3c(C(=O)NCCN(C)C)nccc3c(C)c1n2C | 195 | 215 | – | – | – | 166 | – | LTS [18]: 1; T/C [19]: 176%; T/C [6]: 153%; LTS [20]: 0 |
| CCCCCCCCCCCCNC(=O)Oc1ccc2c(c1)c1cc3c(C(=O)NCCN(C)C)nccc3c(C)c1n2C | 2300 | 809 | 107 | 104 | 0 | – | 0 | T/C [7]: 133% |
| Cc1c2ccnc(C(=O)NCCN(C)C)c2cc2c3cc(OC(=O)CCCCCC(=O)O)ccc3n(C)c12 | 3.2 | 3.7 | – | – | – | 246 | – | T/C [21]: >600%; LTS [22]: 1; T/C [23]: >600%; LTS [24]: 5 |
| Cc1c2ccnc(C(=O)NCCN(C)C)c2cc2c3cc(OC(=O)N4CCC(N5CCCCC5)CC4)ccc3n(C)c12 | 2690 | 696 | – | – | – | 161 | – | LTS [25]: 0; T/C [26]: 133%; LTS [27]: 0; LTS [28]: 0; T/C [29]: 169% |
| Cc1c2ccnc(C(=O)NCCN(C)C)c2cc2c3cc(OC(=O)Cc4ccccc4)ccc3n(C)c12 | 22.3 | 26.7 | 157 | 125 | 0 | – | 0 | T/C [30]: 147% |
| CC(=O)Oc1ccc2c(c1)c1cc3c(C(=O)NCCN(C)C)nccc3c(C)c1n2C | 6.1 | 5.1 | – | – | – | 182 | – | LTS [31]: 1; LTS [32]: 0; T/C [33]: 214%; T/C [19]: 275%; LTS [27]: 0 |
| COc1ccc2c(c1)c1cc3c(C(=O)NCCN(C)C)nccc3c(C)c1n2C | 334 | 551 | – | – | – | 126 | – | T/C [34]: 96%; LTS [25]: 0; T/C [26]: 94%; LTS [35]: 0; LTS [36]: 0 |
